Test results taken from ChEMBL document CHEMBL3585335, “Isolation and Synthetic Diversification of Jadomycin 4-Amino-l-phenylalanine” (J Nat Prod, 2015).
Activity calls are given as the source filed them.

Experiments:
Escherichia coli [1] = assay: Effect on Copper-mediated Escherichia coli pBR322 DNA cleavage at 100 uM by gel-electrophoresis analysis
SK-MEL-2 = assay: Cytotoxicity against human SK-MEL-2 cells assessed as cell growth at 1 x 10^-5 M; format: functional, cell-based
How it was run: (§1)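 Run by the NCI Developmental Therapeutics Program (DTP) as its one-dose screen across the 60 human tumour cell line panel.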

BT-549 = assay: Cytotoxicity against human BT549 cells assessed as cell growth at 1 x 10^-5 M; format: functional, cell-based; how it was run: as §1
Escherichia coli [2] = assay: Effect on Copper-mediated Escherichia coli pUC19 DNA cleavage at 100 uM by gel-electrophoresis analysis
SN12C = assay: Cytotoxicity against human SN12C cells assessed as cell growth at 1 x 10^-5 M; format: functional, cell-based; how it was run: as §1
SK-MEL-5 = assay: Cytotoxicity against human SK-MEL-5 cells assessed as cell growth at 1 x 10^-5 M; format: functional, cell-based; how it was run: as §1
LOX IMVI = assay: Cytotoxicity against human LOXIMVI cells assessed as cell growth at 1 x 10^-5 M; format: functional, cell-based; how it was run: as §1
M14 = assay: Cytotoxicity against human M14 cells assessed as cell growth at 1 x 10^-5 M; format: functional, cell-based; how it was run: as §1
SNB-19 = assay: Cytotoxicity against human SNB19 cells assessed as cell growth at 1 x 10^-5 M; format: functional, cell-based; how it was run: as §1
SR = assay: Cytotoxicity against human SR cells assessed as cell growth at 1 x 10^-5 M; format: functional, cell-based; how it was run: as §1
HOP-92 = assay: Cytotoxicity against human HOP92 cells assessed as cell growth at 1 x 10^-5 M; format: functional, cell-based; how it was run: as §1
IGROV-1 = assay: Cytotoxicity against human IGROV1 cells assessed as cell growth at 1 x 10^-5 M; format: functional, cell-based; how it was run: as §1
NCI-H23 = assay: Cytotoxicity against human NCI-H23 cells assessed as cell growth at 1 x 10^-5 M; format: functional, cell-based; how it was run: as §1
NCI-H226 = assay: Cytotoxicity against human NCI-H226 cells assessed as cell growth at 1 x 10^-5 M; format: functional, cell-based; how it was run: as §1
SF-268 = assay: Cytotoxicity against human SF268 cells assessed as cell growth at 1 x 10^-5 M; format: functional, cell-based; how it was run: as §1
MOLT-4 = assay: Cytotoxicity against human MOLT4 cells assessed as cell growth at 1 x 10^-5 M; format: functional, cell-based; how it was run: as §1
DU-145 = assay: Cytotoxicity against human DU145 cells assessed as cell growth at 1 x 10^-5 M; format: functional, cell-based; how it was run: as §1
Malme-3M = assay: Cytotoxicity against human MALME-3M cells assessed as cell growth at 1 x 10^-5 M; format: functional, cell-based; how it was run: as §1
HCT-116 = assay: Cytotoxicity against human HCT116 cells assessed as cell growth at 1 x 10^-5 M; format: functional, cell-based; how it was run: as §1
UO-31 = assay: Cytotoxicity against human UO31 cells assessed as cell growth at 1 x 10^-5 M; format: functional, cell-based
How it was run: (§2)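 Tested by the NCI Developmental Therapeutics Program in its one-dose screen across the 60 human tumour cell line panel.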

MCF7 = assay: Cytotoxicity against human MCF7 cells assessed as cell growth at 1 x 10^-5 M; format: functional, cell-based; how it was run: as §1
CAKI-1 = assay: Cytotoxicity against human Caki1 cells assessed as cell growth at 1 x 10^-5 M; format: functional, cell-based; how it was run: as §1
SNB-75 = assay: Cytotoxicity against human SNB75 cells assessed as cell growth at 1 x 10^-5 M; format: functional, cell-based; how it was run: as §1
T47D = assay: Cytotoxicity against human T47D cells assessed as cell growth at 1 x 10^-5 M; format: functional, cell-based; how it was run: as §2
CCRF-CEM = assay: Cytotoxicity against human CCRF-CEM cells assessed as cell growth at 1 x 10^-5 M; format: functional, cell-based; how it was run: as §1
MDA-MB-468 = assay: Cytotoxicity against human MDA-MB-468 cells assessed as cell growth at 1 x 10^-5 M; format: functional, cell-based; how it was run: as §1
OVCAR-8 = assay: Cytotoxicity against human OVCAR8 cells assessed as cell growth at 1 x 10^-5 M; format: functional, cell-based; how it was run: as §1
COLO 205 = assay: Cytotoxicity against human COLO205 cells assessed as cell growth at 1 x 10^-5 M; format: functional, cell-based; how it was run: as §1
SW-620 = assay: Cytotoxicity against human SW620 cells assessed as cell growth at 1 x 10^-5 M; format: functional, cell-based; how it was run: as §2
UACC-257 = assay: Cytotoxicity against human UACC257 cells assessed as cell growth at 1 x 10^-5 M; format: functional, cell-based; how it was run: as §2
A549 = assay: Cytotoxicity against human A549 cells assessed as cell growth at 1 x 10^-5 M; format: functional, cell-based; how it was run: as §1
UACC-62 = assay: Cytotoxicity against human UACC62 cells assessed as cell growth at 1 x 10^-5 M; format: functional, cell-based; how it was run: as §2
U-251 = assay: Cytotoxicity against human U251 cells assessed as cell growth at 1 x 10^-5 M; format: functional, cell-based; how it was run: as §2
HL-60(TB) = assay: Cytotoxicity against human HL-60(TB) cells assessed as cell growth at 1 x 10^-5 M; format: functional, cell-based
How it was run: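 Run by the NCI Developmental Therapeutics Program (DTP) within its 60 human tumour cell line one-dose screen.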

RXF 393 = assay: Cytotoxicity against human RXF393 cells assessed as cell growth at 1 x 10^-5 M; format: functional, cell-based; how it was run: as §1
ACHN = assay: Cytotoxicity against human ACHN cells assessed as cell growth at 1 x 10^-5 M; format: functional, cell-based; how it was run: as §1
SK-OV-3 = assay: Cytotoxicity against human SKOV3 cells assessed as cell growth at 1 x 10^-5 M; format: functional, cell-based; how it was run: as §1
K562 = assay: Cytotoxicity against human K562 cells assessed as cell growth at 1 x 10^-5 M; format: functional, cell-based; how it was run: as §1
NCI-H460 = assay: Cytotoxicity against human NCI-H460 cells assessed as cell growth at 1 x 10^-5 M; format: functional, cell-based; how it was run: as §1
SF-295 = assay: Cytotoxicity against human SF295 cells assessed as cell growth at 1 x 10^-5 M; format: functional, cell-based; how it was run: as §1
SF-539 = assay: Cytotoxicity against human SF539 cells assessed as cell growth at 1 x 10^-5 M; format: functional, cell-based; how it was run: as §1
MDA-MB-231 = assay: Cytotoxicity against human MDA-MB-231 cells assessed as cell growth at 1 x 10^-5 M; format: functional, cell-based; how it was run: as §1
NCI/ADR-RES = assay: Cytotoxicity against human NCI-ADR-RES cells assessed as cell growth at 1 x 10^-5 M; format: functional, cell-based; how it was run: as §1
MDA-MB-435 = assay: Cytotoxicity against human MDA-MB-435 cells assessed as cell growth at 1 x 10^-5 M; format: functional, cell-based; how it was run: as §1
PC-3 = assay: Cytotoxicity against human PC3 cells assessed as cell growth at 1 x 10^-5 M; format: functional, cell-based; how it was run: as §1
OVCAR-5 = assay: Cytotoxicity against human OVCAR5 cells assessed as cell growth at 1 x 10^-5 M; format: functional, cell-based; how it was run: as §1
HCC 2998 = assay: Cytotoxicity against human HCC2998 cells assessed as cell growth at 1 x 10^-5 M; format: functional, cell-based; how it was run: as §1
SK-MEL-28 = assay: Cytotoxicity against human SK-MEL-28 cells assessed as cell growth at 1 x 10^-5 M; format: functional, cell-based; how it was run: as §1
Escherichia coli [3] = assay: Effect on photodynamic inactivation in Escherichia coli pUC19 DNA assessed as photo-mediated DNA cleavage at 10 to 100 uM by ethidium bromide gel-electrophoresis analysis
KM12 = assay: Cytotoxicity against human KM12 cells assessed as cell growth at 1 x 10^-5 M; format: functional, cell-based; how it was run: as §1
TK-10 = assay: Cytotoxicity against human TK10 cells assessed as cell growth at 1 x 10^-5 M; format: functional, cell-based; how it was run: as §2
HT-29 = assay: Cytotoxicity against human HT-29 cells assessed as cell growth at 1 x 10^-5 M; format: functional, cell-based; how it was run: as §1
NCI-H322M = assay: Cytotoxicity against human NCI-H322M cells assessed as cell growth at 1 x 10^-5 M; format: functional, cell-based; how it was run: as §1
Hs-578T = assay: Cytotoxicity against human Hs578T cells assessed as cell growth at 1 x 10^-5 M; format: functional, cell-based; how it was run: as §1
HOP-62 = assay: Cytotoxicity against human HOP62 cells assessed as cell growth at 1 x 10^-5 M; format: functional, cell-based; how it was run: as §1
786-0 = assay: Cytotoxicity against human 786-0 cells assessed as cell growth at 1 x 10^-5 M; format: functional, cell-based; how it was run: as §1
OVCAR-3 = assay: Cytotoxicity against human OVCAR3 cells assessed as cell growth at 1 x 10^-5 M; format: functional, cell-based; how it was run: as §1
NCI-H522 = assay: Cytotoxicity against human NCI-H522 cells assessed as cell growth at 1 x 10^-5 M; format: functional, cell-based; how it was run: as §1
HCT-15 = assay: Cytotoxicity against human HCT15 cells assessed as cell growth at 1 x 10^-5 M; format: functional, cell-based; how it was run: as §1
OVCAR-4 = assay: Cytotoxicity against human OVCAR4 cells assessed as cell growth at 1 x 10^-5 M; format: functional, cell-based; how it was run: as §1
A498 = assay: Cytotoxicity against human A498 cells assessed as cell growth at 1 x 10^-5 M; format: functional, cell-based; how it was run: as §1

Cc1cc(O)c2c(c1)C1OC(=O)[C@H](Cc3ccc(NC(=O)COc4ccccc4)cc3)N1C1=C2C(=O)c2cccc(O[C@H]3C[C@@H](O)[C@@H](O)[C@H](C)O3)c2C1=O (stereo partly specified)
inactive: Activity (Escherichia coli [1]) | growth inhibition (GI) (SK-MEL-2) | growth inhibition (GI) (BT-549) | Activity (Escherichia coli [2]) | growth inhibition (GI) (SN12C) | growth inhibition (GI) (SK-MEL-5) | growth inhibition (GI) (LOX IMVI) | growth inhibition (GI) (M14) | growth inhibition (GI) (SNB-19) | growth inhibition (GI) (SR) | growth inhibition (GI) (HOP-92) | growth inhibition (GI) (IGROV-1) | growth inhibition (GI) (NCI-H23) | growth inhibition (GI) (NCI-H226) | growth inhibition (GI) (SF-268) | growth inhibition (GI) (MOLT-4) | growth inhibition (GI) (DU-145) | growth inhibition (GI) (Malme-3M) | growth inhibition (GI) (HCT-116) | growth inhibition (GI) (UO-31) | growth inhibition (GI) (MCF7) | growth inhibition (GI) (CAKI-1) | growth inhibition (GI) (SNB-75) | growth inhibition (GI) (T47D) | growth inhibition (GI) (CCRF-CEM) | growth inhibition (GI) (MDA-MB-468) | growth inhibition (GI) (OVCAR-8) | growth inhibition (GI) (COLO 205) | growth inhibition (GI) (SW-620) | growth inhibition (GI) (UACC-257) | growth inhibition (GI) (A549) | growth inhibition (GI) (UACC-62) | growth inhibition (GI) (U-251) | growth inhibition (GI) (HL-60(TB)) | growth inhibition (GI) (RXF 393) | growth inhibition (GI) (ACHN) | growth inhibition (GI) (SK-OV-3) | growth inhibition (GI) (K562) | growth inhibition (GI) (NCI-H460) | growth inhibition (GI) (SF-295) | growth inhibition (GI) (SF-539) | growth inhibition (GI) (MDA-MB-231) | growth inhibition (GI) (NCI/ADR-RES) | growth inhibition (GI) (MDA-MB-435) | growth inhibition (GI) (PC-3) | growth inhibition (GI) (OVCAR-5) | growth inhibition (GI) (HCC 2998) | growth inhibition (GI) (SK-MEL-28) | Activity (Escherichia coli [3]) | growth inhibition (GI) (KM12) | growth inhibition (GI) (TK-10) | growth inhibition (GI) (HT-29) | growth inhibition (GI) (NCI-H322M) | growth inhibition (GI) (Hs-578T) | growth inhibition (GI) (HOP-62) | growth inhibition (GI) (786-0) | growth inhibition (GI) (OVCAR-3) | growth inhibition (GI) (NCI-H522) | growth inhibition (GI) (HCT-15) | growth inhibition (GI) (OVCAR-4) | growth inhibition (GI) (A498)
